The structures appear in SMILES notation. pIC50: −log10 of the molar value.

For experiment [1], the target named is adenosine kinase. As to conditions: read-out: IC50 adenosine kinase; cited from earlier work.
Experiment [2] deals with human β-cells. The experiment in a line: EdU incorporation proliferation assay in dissociated human islet cells. The format is cell-based. Summed up: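 Human islets dissociated in Accutase (5,000 IEQ/mL, 37°C, 20 min), resuspended in CMRL complete medium and seeded at ~30,000 (96-well) or ~15,000 (384-well) cells per well. EdU was present throughout the 6-day treatment, including FK506 cotreatment. Cells were fixed (3% PFA), permeabilised (0.2% Triton X-100) and stained for C-peptide and DAPI. EdU+ β-cells were scored by automated imaging and manually; 4 wells, 9 fields each; mean ± SD; two-tailed t test vs DMSO.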

Experiment [3] deals with T1, tyrosine kinase TXK (Homo sapiens, UniProt P42681).
T1 sequence (P42681 1-527): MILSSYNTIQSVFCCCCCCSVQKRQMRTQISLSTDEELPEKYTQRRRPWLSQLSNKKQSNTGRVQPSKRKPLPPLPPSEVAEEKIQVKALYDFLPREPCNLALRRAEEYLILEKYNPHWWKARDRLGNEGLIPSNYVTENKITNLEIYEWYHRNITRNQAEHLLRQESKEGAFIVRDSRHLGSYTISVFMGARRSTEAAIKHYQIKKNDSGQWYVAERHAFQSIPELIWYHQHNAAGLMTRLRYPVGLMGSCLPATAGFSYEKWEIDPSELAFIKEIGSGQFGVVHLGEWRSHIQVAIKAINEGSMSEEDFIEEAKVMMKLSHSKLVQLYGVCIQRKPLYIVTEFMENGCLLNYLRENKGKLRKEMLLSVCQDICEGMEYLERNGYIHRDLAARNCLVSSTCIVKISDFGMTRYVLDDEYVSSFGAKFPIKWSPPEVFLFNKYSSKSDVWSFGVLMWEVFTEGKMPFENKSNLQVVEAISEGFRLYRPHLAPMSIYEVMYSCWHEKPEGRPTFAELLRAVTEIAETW
The experiment can be described thus: Human kinome profiling, TXK. As to conditions: read-out: remaining activity TXK. The format is biochemical. The essentials:
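Human kinases profiled by commercial providers under their standard protocols; ATP within 15 μmol/L of the apparent KM for each enzyme.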

Experiment [4] concerns p27KIP phosphorylation (S10). The experiment can be described thus: Western blot of p27KIP phosphorylation. As to conditions: INS-1E cells, 24 or 48 h, 10 μmol/L harmine or 0.5 μmol/L 5-IT. It counts as cell-based, rat. Summed up:
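Cells were treated after overnight attachment and lysed in RIPA buffer. Western blots were probed for p27KIP S10 phosphorylation, with actin as loading control.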
A general note: Immunoblotting shows a protein as a band on a membrane.

Experiment [5] relates to human islet cells (all cell types). As to conditions: cited from earlier work.
The target in experiment [6] is DYRK1A (Homo sapiens, UniProt Q13627). The experiment can be described thus: Biochemical assay for DYRK1A activity using the purified catalytic domain.

Regarding `Nc1ncnc2nc(-c3ccc(N4CCOCC4)nc3)cc(-c3cccc(Br)c3)c12` [ABT-702, 4-amino-5-(3-bromophenyl)-7-(6-morpholinopyridin-3-yl)pyrido[2,3-d]pyrimidine], in experiment [1], the pIC50 is 8.77. The “effect on EdU incorporation” value in experiment [2] (tested up to 20 μmol/L, 6-day treatment) is “no effect”. For the same compound, the remaining activity at 0.5 µM in experiment [3] stood at 60%.
Turning to `COc1ccc2c(c1)[nH]c1c(C)nccc12` [harmine], in experiment [2] (5 and 10 μmol/L, 6-day treatment), the “effect on EdU-positive cells” value is reported as “dose-dependent increase”. In experiment [4], the p27KIP phosphorylation entry is given as “decrease”.
Regarding `COC(=O)C1=C(C)NC(C)=C([N+](=O)[O-])C1c1ccccc1C(F)(F)F` (stereo not shown) [Bay K8644], the “cellular proliferation in human islet cell culture” value in experiment [5] is listed as “induces nonspecific cellular proliferation”.
In the case of `COc1ccc2c3c([nH]c2c1)C(C)=NCC3` [harmaline], in experiment [2] (6-day treatment), the “effect on EdU incorporation versus vehicle” value was “no effect”. Also, in experiment [6], the “activity toward DYRK1A” value is on record as “no activity”.
As for `C=CC[C@@H]1/C=C(\C)C[C@H](C)C[C@H](OC)[C@H]2O[C@@](O)(C(=O)C(=O)N3CCCC[C@H]3C(=O)O[C@H](/C(C)=C/[C@@H]3CC[C@@H](O)[C@H](OC)C3)[C@H](C)[C@@H](O)CC1=O)[C@H](C)C[C@@H]2OC` [FK506], the “effect of cotreatment on 5-IT-induced EdU-positive β-cells” value in experiment [2] (1 μmol/L FK506 with 1 μmol/L 5-IT) was “completely blocked”. For the same compound, the “effect of cotreatment on harmine-induced EdU-positive β-cells” value in experiment [2] (1 μmol/L FK506 with 10 μmol/L harmine) is on record as “completely blocked”.

One may read the pIC50 as the IC50 on a negative log10 scale, so that one unit is a factor of ten. A word on the remaining activity: it is the signal under treatment as a percentage of the control signal.
